Dynein transport = dynein cargo transport inhibition. 3617.4 mouse cells, GR-EGFP nuclear translocation imaging; test concentration mostly 20 µM; stimulated with dexamethasone, 1 µM; active compounds read low. z-score, hits read low. actives 0.47% (n = 220,000);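 active = plate z-score of nuclear minus cytoplasmic receptor signal below a set negative limit, without overly bright fluorescence or cell loss, cut at about -3.5 in these data, passing the limit was not always enough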;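 also: z-score of nuclear minus cytoplasmic ring GR-EGFP intensity difference per well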
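medium = tetracycline-free induction medium containing charcoal-stripped FBS | probe or stimulus = dexamethasone, 1.0 µM final | timing = 48 h induction, then 1 h compound, then 30 min agonist, 37 °C | detection = automated 10x imaging of fixed Hoechst-stained cells | read-out basis = nuclear versus cytoplasmic GR-EGFP signal, averaged per well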
bCat nuc transl = alters nuclear translocation of beta-catenin in HeLa cells; nuclear translocation activity, % at 5 µM; immunofluorescence imaging; actives 0.3% (n = 190,000);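 active = nuclear translocation activity above 50% at 5 µM, with a well cell count of 50 or more; inconclusive = wells under 50 cells across six images, flagged as toxic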;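 also: per-cell ratio of nuclear to cytoplasmic median beta-catenin stain intensity; plate controls were DMSO negative control for no effect and GSK-3 inhibitor IX positive control for full effect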
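System: HeLa cells, endogenous beta-catenin; compound dosing: 5 µM primary single dose, 0.1% DMSO, 0.02–20 µM confirmation series; incubation: 24 h compound exposure at 37°C, 5% CO2; signal: beta-catenin immunofluorescence imaging with DAPI; evaluation: % activation, nuclear-to-cytoplasmic median beta-catenin signal ratio per cell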
L major viab = reduces viability of Leishmania major promastigotes; actives 9% (n = 200,000); inhibition, % at 10 µM; resazurin fluorescence viability; AID 1063; in the data active = inhibition above about 50%;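 also: promastigotes grown with compound for 44 hours at 28 °C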
MT stabilize HCS = microtubule stabilization, imaging screen. HeLa tubulin immunostaining HCS, 24 h; share of cells brighter than vehicle mean+2SD. % tubulin-high responders, % at 10 µM. actives 0.83% (n = 200,000). AID 2205;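 active = plate Z-score above 3 for both tubulin-high and condensed-nucleus cell shares, with cell loss under 80%, at 10 µM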;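 also: anti alpha tubulin signal scored within the nucleus-defined area of each cell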
CHOP inhibitor = inhibitors of CHOP induction in ER stress response | AID 2732 | inhibition, % at 10 µM | CHO-K1 CHOP-promoter luciferase, tunicamycin-induced, 15-18 h | actives 3.8% (n = 220,000);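 active = compounds that reduced the stress-induced luciferase reporter signal by more than about 70% of percent inhibition, limit read from the data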;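 also: 0% = tunicamycin plus vehicle and 100% = wells without tunicamycin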
Autophagy mod = modulators of autophagy; MEF GFP-LC3 puncta imaging; test concentration mostly 10 µM; AID 463193; actives 0.98% (n = 190,000); calls only at 10 µM (by protocol);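 active = percentage of spot-positive cells more than 3 SD above its plate mean, without a fluorescence outlier flag or 80% toxicity; inconclusive = no clear call, values can overlap the other calls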;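 also: spot-positive cell cutoff set from DMSO-treated cells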
Dynein confirm = dynein cargo transport inhibition, confirmation; shares compounds with Dynein transport; 3617.4 GR-EGFP nuclear translocation imaging, dexamethasone-induced; calls only at 20 µM; actives 69% (n = 1,000);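 active = inhibition of receptor movement into the nucleus at or above a set limit in both runs, with normal cell brightness and cell count; inconclusive = limit reached in only one run, brightness and count normal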;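 also: dexamethasone at 1 µM final in well for 30 min; nuclear minus cytoplasmic GR-EGFP mean intensity difference in channel 2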
CHOP confirm = confirmation of CHOP induction inhibitors. shares compounds with CHOP inhibitor. CHO-CHOP promoter luciferase reporter, tunicamycin-induced, luminescence. inhibition, % at 10 µM. actives 45% (n = 2,100);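 active = mean of three repeat readings of reporter signal inhibition above a set limit, cut at about 70% in these data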;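 also: 0% = tunicamycin plus vehicle and 100% = wells lacking tunicamycin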
* hit, by the source's call; i = inactive; u = inconclusive; x = no result shown; + = active, no number. This is a sample that favours compounds with a hit; in the whole collection about 12% have one here.

SMILES	Dynein transport	bCat nuc transl	L major viab	MT stabilize HCS	CHOP inhibitor	Autophagy mod	Dynein confirm	CHOP confirm
Cn1cnc([N+](=O)[O-])c1S(=O)(=O)c1ccc(Cl)cc1	-4.22*	x	26.8	1.9	109.5*	i	+	115.5*
COc1ccc(C(=O)/C=C/C(=O)N(CC(=O)NCCC(C)C)Cc2cccs2)c(O)c1	-6.14*	7.8	15.6	1.5	106.2*	i	+	112.6*
COc1ccc(N2C(=O)CC(NNC(=O)c3ccc(Br)s3)C2=O)cc1 (stereo unspecified)	-0.428	-0.2	-5.9	1.8	-3.7	i	x	x
Cc1nc(C)c(C(=O)O)c(-c2cccs2)c1C(=O)O	-0.142	0.8	x	x	7.0	x	x	x
CN(C(=O)CCl)C1CCCc2ccccc21 (stereo unspecified)	-7.6*	0.2	85.8*	3.6	105.9*	i	+	80.2*
COc1cc(OC)nc(-n2ncc(Br)c(Br)c2=O)n1	-3.52*	x	100.3*	6.9	111.0*	i	+	118.5*
CCOC(=O)C1(CC2CC2)CCN(Cc2cnc(-c3ccc(OC)cc3)nc2)CC1	2.51	-2.2	44.3	1.8	20.9	i	x	x
O=C(c1ccc(-c2ccccc2)c(F)c1)C1CCCN(C(=O)c2cncs2)C1 (stereo unspecified)	0.148	0.1	35.0	3.6	14.2	i	x	x
O=c1cc(-c2c(F)c(F)c(F)c(F)c2F)oc2c(F)c(F)c(F)c(F)c12	-8.24*	-4.6	57.9*	2.3	108.6*	i	+	124.0*
CS(=O)(=O)c1nc(-c2ccc(Br)cc2)cc(-c2ccccc2)c1C#N	-5.98*	x	83.9*	44.2	108.4*	+	+	-30.3
O=[N+]([O-])c1ccc(/C=C/c2ccc3ccccc3n2)cc1	0.16	5.5	5.7	3.5	6.0	i	x	x
CCO/C=C/C(O)(CNC(=O)c1ccc(C(C)(C)C)cc1)C(F)(F)F (stereo unspecified)	-0.234	0.4	35.9	1.6	20.2	i	x	x
CC1CC(C)CN(S(=O)(=O)c2cccc(C(=O)OCCN3CCCC3=O)c2)C1 (stereo unspecified)	0.0562	1.1	-1.5	0.7	4.5	i	x	x
Cc1ccc(C(=O)Nc2ccc(S(=O)(=O)N3CCCC3)cc2)s1	-0.335	4.3	7.8	3.3	-10.2	i	x	x
Clc1ccc(CSc2nnc(-c3c[nH]c4ccccc34)o2)cc1	-0.0373	-2.2	7.5	1.6	48.1	i	x	x
O=c1c(Cl)c(Cl)cnn1Cc1nnc(-c2ccccc2Br)o1	-5.6*	-2.5	99.5*	2.8	104.2*	i	+	122.1*
O=C1COc2ccc(C(=O)CCl)cc2N1	-4.02*	0.6	x	x	100.7*	x	+	18.4
O=C(CN1CCN(c2ccc(Cl)cc2)CC1)c1ccc2c(c1)OCO2	-0.716	0.6	-4.0	2.1	19.4	i	x	x
COc1cccc(-n2nc(C#N)c(Cl)cc2=O)c1	-6.15*	-1.9	100.2*	2.1	106.7*	+	+	-77.4
C=C1C(=O)C=C2CN(C(=O)c3ccccc3)[C@@](Cc3ccc(F)cc3)(C(=O)OC)[C@@H]12	-4.96*	0.2	100.4*	26.6	109.2*	i	+	128.3*
COc1cc2c(cc1OC)C1(C)N(CC2)C(C(C)=O)=NN1c1ccc(Cl)cc1 (stereo unspecified)	-0.0633	-1.0	x	x	11.7	x	x	x
COc1ccc(-c2cc(C(F)(F)F)nc(S(=O)(=O)CCCC(=O)Nc3cccnc3Cl)n2)cc1OC	-5.08*	-0.2	81.6*	3.5	100.3*	i	+	-68.6
Nc1ccc(N2CCCCCC2)cc1	-4.28*	-0.4	100.2*	5.0	x	i	u	127.7*
O=C(Cc1ccccc1)Nc1cccc(N2C(=O)C=CC2=O)c1	-4.71*	-1.5	2.6	1.7	109.3*	i	+	131.6*
CS(=O)c1nc(-c2ccc(Br)cc2)cc(-c2ccccc2)c1C#N (stereo unspecified)	-4.14*	-1.0	100.4*	71.5	x	i	+	-14.1
SMILES	Dynein transport	bCat nuc transl	L major viab	MT stabilize HCS	CHOP inhibitor	Autophagy mod	Dynein confirm	CHOP confirm
CCCN(CCC)C(=O)C1CCCN1S(=O)(=O)c1cccc2nsnc12 (stereo unspecified)	0.514	-0.3	x	x	-0.5	x	x	x
COc1ccc(C(=O)/C=C/C(=O)N(CC(=O)NC2CCCCC2)Cc2ccc(F)cc2)c(O)c1	-4.54*	3.3	23.9	4.3	107.7*	i	+	140.1*
O=C(Nc1ccccc1)C1=C(c2ccccc2)S(=O)(=O)CCS1(=O)=O	-4.55*	3.1	-0.7	1.6	108.3*	i	i	109.8*
O=C(CCl)Nc1cccc(Oc2ccccc2)c1	-4.28*	-0.4	97.9*	5.2	106.8*	i	+	-201.5
Cn1ncc(S(=O)(=O)Cc2ccccc2)c(Cl)c1=O	-5.21*	-2.2	x	x	102.0*	x	+	-2.6
COc1ccc(NC(=O)C23CC4CC(C2)CC(c2ccc(C)cc2)(C4)C3)cc1	0.999	1.0	12.3	1.5	32.0	i	x	x
Cc1cc(C(=O)CCl)c(C)n1-c1cccc(S(=O)(=O)N2CCOCC2)c1	-5.28*	-1.0	100.6*	3.2	103.1*	i	+	76.1*
COc1cc(NC(=S)Nc2ccc(Br)cc2Cl)c(OC)cc1Cl	0.524	-1.2	31.9	4.5	34.4	i	x	x
CNC(=O)COC(=O)c1ccccc1C(=O)c1ccc(Cl)c([N+](=O)[O-])c1	-4.3*	4.2	4.7	3.5	97.2*	i	+	-57.2
CC(=O)Nc1ccc(NC(=O)CSc2ccc(-c3ccco3)nn2)cc1	-0.405	-3.6	-2.9	1.3	5.3	i	x	x
C=CS(=O)(=O)c1ccc(Oc2ccc(S(=O)(=O)C=C)cc2)cc1	-4.02*	1.1	-6.6	2.4	x	i	+	119.6*
COCCN(C(=O)CSc1nnc(-c2ccccc2F)n1C)c1c(N)n(Cc2ccccc2)c(=O)[nH]c1=O	0.308	0.1	-5.8	2.3	7.5	i	x	x
CC(=O)Nc1nc(S(=O)(=O)c2ccc(C)cc2)c(Cl)s1	0.165	-1.8	-3.2	1.7	41.5	i	x	x
O=CN1CCN(C(=O)c2ccc([N+](=O)[O-])cc2)CC1	-0.554	-1.3	-7.1	3.1	10.1	i	x	x
CC1=C(CO)C(=O)OC([C@@H](C)C2CC[C@H]3C4C[C@H]5O[C@]56[C@@H](O)C=CC(=O)[C@]6(C)C4CC[C@]23C)C1 (stereo partly specified)	-3.81*	0.6	x	x	106.8*	x	u	106.4*
CCOC(=O)CN(C(=O)COc1ccc2c(C)cc(=O)oc2c1)c1ccc(OCC)cc1	-0.0444	-0.4	6.0	2.0	6.3	i	x	x
CN1CCN(C(=O)c2ccccc2NC(=O)c2cccs2)CC1	-0.463	-2.8	-5.4	1.6	12.3	i	x	x
